26 compounds from ChEMBL document CHEMBL2331319, “Development of N-Hydroxycinnamamide-Based Histone Deacetylase Inhibitors with Indole-Containing Cap Group” (ACS Med Chem Lett, 2013) can be followed below.

The source made the active and inactive calls. No cut-off for these calls is given here.

One data set has as its target Histone deacetylase. Put plainly: Inhibition of HDAC in human HeLa cell nuclear extract using Boc-Lys(acetyl)-AMC as substrate preincubated with enzyme for 5 mins prior to substrate addition measured after 30 mins by fluorescence assay. The class given is protein assay.
For the next data set, the system named is A549. Put plainly: Inhibition of human A549 cell proliferation after 48 hrs by MTT assay. The data set is classed as functional, cell-based. As to conditions: A549, 48 h.
Data set [1] in a line: Inhibition of human ES2 cell proliferation after 48 hrs by MTT assay. The data set is classed as functional, cell-based. To be noted: ES-2, 48 h. On the technique in general: Tetrazolium assays rely on reduction of a dye to a coloured formazan, in cell work by metabolically active cells.
In data set [2] the test system is U-937. Put plainly: Antitumor activity against human U937 cells xenografted in athymic nude mouse assessed as T/C ratio at 60 mg/kg/day, po administered 10 days after tumor inoculation for 3 weeks. The data set is classed as functional. An outline of the steps:
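U937 cells implanted in nude mice, seven per group; oral dosing with a positive-control group run alongside. Tumour growth was followed as a growth curve, data given as mean ± SD; efficacy was expressed as tumour growth inhibition and relative increment ratio.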
For orientation: Xenograft models place foreign cells or tissue in a host animal.

For data set [3], the system named is MDA-MB-231. Kind of data set: cells. As to conditions: Homo sapiens, MDA-MB-231, 48 h. The class given is functional, cell-based.
For data set [4], the system named is U-937. Put plainly: Antitumor activity against human U937 cells xenografted in athymic nude mouse assessed as tumor growth inhibition at 60 mg/kg/day, po administered 10 days after tumor inoculation for 3 weeks measured every three days by vernier caliper. The data set is classed as functional. As to conditions: read-out: TGI. An outline of the steps: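 U937 xenografts in nude mice, seven per group, with oral dosing and a reference agent as positive control. Tumour growth was followed as a growth curve, and the data are given as mean ± SD.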

In data set [5] the test system is U-937. Put plainly: Inhibition of human U937 cell proliferation after 48 hrs by MTT assay. The class given is functional, cell-based. To be noted: U-937, 48 h.
Data set [6] concerns MDA-MB-231. Kind of data set: Increase in histone H4 acetylation in human MDA-MB-231 cells at 1 uM after 3 to 24 hrs by Western blot analysis. The data set is classed as functional, cell-based. Put shortly:
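MDA-MB-231 cells were exposed at 1 μM for 3 h and 24 h. Lysates were immunoblotted for acetylated histone H4, with β-actin as the loading control.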
In general terms: A western blot detects proteins with antibodies after separation by electrophoresis.

The test system of data set [7] is Mus musculus. Kind of data set: Toxicity in athymic nude mouse xenografted with human U937 cells assessed as spleen injury at 60 mg/kg/day, po administered 10 days after tumor inoculation for 3 weeks. The data set is classed as organism-based, U-937. To be noted: in vivo. On the set-up: route oral.
The test system of the next data set is HCT-116. Put plainly: Inhibition of human HCT116 cell proliferation after 48 hrs by MTT assay. The data set is classed as functional, cell-based. To be noted: HCT-116, 48 h.
Data set [8] relates to Mus musculus. Kind of data set: Toxicity in athymic nude mouse xenografted with human U937 cells assessed as body weight loss at 60 mg/kg/day, po administered 10 days after tumor inoculation for 3 weeks. The class given is organism-based, U-937. Also on record: route oral. As to conditions: in vivo.
In data set [9] the test system is Mus musculus. Put plainly: Toxicity in athymic nude mouse xenografted with human U937 cells assessed as liver injury at 60 mg/kg/day, po administered 10 days after tumor inoculation for 3 weeks. The data set is classed as organism-based, U-937. Also on record: route oral. To be noted: in vivo.
For another data set, the system named is PC-3. Kind of data set: Inhibition of human PC3 cell proliferation after 48 hrs by MTT assay. The class given is functional, cell-based. As to conditions: PC-3, 48 h.
Data set [10] concerns U-937. Kind of data set: Antitumor activity against human U937 cells xenografted in athymic nude mouse assessed as tumor growth inhibition at 20 mg/kg/day, po administered 10 days after tumor inoculation for 3 weeks measured every three days by vernier caliper. To be noted: read-out: TGI. The data set is classed as functional. Put shortly:
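U937 xenografts in nude mice, seven mice per group. Tamibarotene served as the positive control. Growth curves of the implanted tumours were followed over the treatment period and reported as mean ± SD.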

For data set [11], the system named is U-937. Put plainly: Antitumor activity against human U937 cells xenografted in athymic nude mouse assessed as T/C ratio at 20 mg/kg/day, po administered 10 days after tumor inoculation for 3 weeks. The data set is classed as functional.

As usually defined, the IC50 is the concentration that gives 50% inhibition. Read a high IC50 as weaker potency. In the case of `COc1cc(/C=C/C(=O)NO)ccc1OC[C@H](Cc1c[nH]c2ccccc12)NC(=O)OC(C)(C)C`, the IC50 on Histone deacetylase worked out at 0.65 µM.

In turn, `COc1cc(/C=C/C(=O)NO)ccc1OC[C@H](Cc1c[nH]c2ccccc12)NC(=O)[C@@H]1CCCN1C(=O)OC(C)(C)C` returned an IC50 on Histone deacetylase of 0.43 µM.

Consider `COc1cc(/C=C/C(=O)NO)ccc1OC[C@H](Cc1c[nH]c2ccccc12)NS(=O)(=O)c1ccc(NC(C)=O)cc1`, for which, at Histone deacetylase, the IC50 was 0.71 µM.

Consider `COc1cc(/C=C/C(=O)NO)ccc1OC[C@H](Cc1c[nH]c2ccccc12)NC(=O)c1ccc(NC(=O)OC(C)(C)C)cc1`, for which the IC50 against Histone deacetylase was 0.73 µM.

In the case of `COc1cc(/C=C/C(=O)NO)ccc1OC[C@H](Cc1c[nH]c2ccccc12)NC(=O)[C@H](Cc1c[nH]c2ccccc12)NC(=O)OC(C)(C)C`, the IC50 against Histone deacetylase came to 0.49 µM.

For `COc1cc(/C=C/C(=O)NO)ccc1OC[C@H](Cc1c[nH]c2ccccc12)NC(=O)C1CCN(C(=O)OC(C)(C)C)CC1`, the IC50 against Histone deacetylase was found to be 1.12 µM.

In turn, `COc1cc(/C=C/C(=O)NO)ccc1OC[C@H](Cc1c[nH]c2ccccc12)NS(=O)(=O)c1ccc(Cl)cc1` gave an IC50 against Histone deacetylase of 1.47 µM.

For the compound `COc1cc(/C=C/C(=O)NO)ccc1OC[C@H](Cc1c[nH]c2ccccc12)NC(=O)[C@H](CC(C)C)NC(=O)OC(C)(C)C`, on Histone deacetylase, the IC50 was determined as 0.57 µM.

Regarding `CCCC(CCC)C(=O)N[C@H](COc1ccc(/C=C/C(=O)NO)cc1OC)Cc1c[nH]c2ccccc12`, the IC50 was found to be 4.4 µM in the data set with A549; 5.4 µM in data set [1]; 3.1 µM in the data set with MDA-MB-231 [3]; 1.8 µM with U-937 [5]; 5.5 µM with HCT-116; 3.7 µM in the data set with PC-3. The Activity is 42% in the data set with U-937 [2], “Non-toxic” in the data set on Mus musculus [7], “Non-toxic” with Mus musculus [8] and “Non-toxic” in the data set with Mus musculus [9]. Moreover, the inhibition in vivo at 60 mg/kg/day with U-937 [4] was found to be 53%. The result in the data set with MDA-MB-231 [6] was Active.

As to `CC[C@H](C)[C@H](NC(=O)OC(C)(C)C)C(=O)N[C@H](COc1ccc(/C=C/C(=O)NO)cc1OC)Cc1c[nH]c2ccccc12`, the IC50 at Histone deacetylase is 0.38 µM.

For the compound `COc1cc(/C=C/C(=O)NO)ccc1OC[C@H](Cc1c[nH]c2ccccc12)NC(=O)[C@@H](NC(=O)OC(C)(C)C)[C@@H](C)O`, the IC50 in the data set on A549 was found to be 7 µM; in data set [1], 8.9 µM; in the data set with MDA-MB-231 [3] it was 7.2 µM; in the data set on U-937 [5] it was 2.7 µM; against Histone deacetylase it was 0.18 µM; with HCT-116 it was 2.4 µM. In the data set on PC-3, this compound returned an IC50 of 5.4 µM.

Consider `COc1cc(/C=C/C(=O)NO)ccc1OC[C@H](Cc1c[nH]c2ccccc12)NC(=O)[C@H](CO)NC(=O)OC(C)(C)C`, for which the IC50 in the data set on A549 came out at 13.5 µM; in data set [1] it was 9.5 µM; in the data set on MDA-MB-231 [3], 11.7 µM; in the data set on U-937 [5] it was 3.9 µM; against Histone deacetylase, 0.14 µM; in the data set on HCT-116, 9.4 µM. The same compound registered an IC50 with PC-3 of 8.2 µM.

Consider `COc1cc(/C=C/C(=O)NO)ccc1OC[C@H](Cc1c[nH]c2ccccc12)NC(=O)[C@H](C)NC(=O)OC(C)(C)C`, for which the IC50 in the data set on A549 worked out at 4.2 µM; in data set [1] it was 25.1 µM; with MDA-MB-231 [3], 4.5 µM; in the data set with U-937 [5], 2.2 µM; against Histone deacetylase, 0.16 µM; in the data set on HCT-116, 3.8 µM. Also, the IC50 in the data set on PC-3 is 10.4 µM.

Regarding `COc1cc(/C=C/C(=O)NO)ccc1OC[C@H](Cc1c[nH]c2ccccc12)NC(=O)[C@@H]1CC2(CN1C(=O)OC(C)(C)C)SCCS2`, at Histone deacetylase, the IC50 came to 0.8 µM.

`COc1cc(/C=C/C(=O)NO)ccc1OC[C@@H](N)Cc1c[nH]c2ccccc12.Cl` displayed an IC50 at Histone deacetylase of 2.91 µM.

On to `O=C(CCCCCCC(=O)Nc1ccccc1)NO` [VORINOSTAT], for which the results for the IC50 (in data set [1]; in the data set on U-937 [5]) were 12.7 µM and 2.3 µM, respectively.

As to `CC1(C)CCC(C)(C)c2cc(NC(=O)c3ccc(C(=O)O)cc3)ccc21` [TAMIBAROTENE], the inhibition in vivo at 20 mg/kg/day with U-937 [10] amounted to 33%. Moreover, the Activity in the data set on U-937 [11] is reported as 85%.

On to `COc1cc(/C=C/C(=O)NO)ccc1OC[C@H](Cc1c[nH]c2ccccc12)NC(=O)[C@H](Cc1ccccc1)NC(=O)OC(C)(C)C`, for which the IC50 at Histone deacetylase came out at 0.62 µM.

With `COc1cc(/C=C/C(=O)NO)ccc1OC[C@H](Cc1c[nH]c2ccccc12)NS(=O)(=O)c1c(C(C)C)cc(C(C)C)cc1C(C)C`, the IC50 result in the data set on Histone deacetylase is on record as “ND(Insoluble)”.

`COc1cc(/C=C/C(=O)NO)ccc1OC[C@H](Cc1c[nH]c2ccccc12)NC(=O)[C@H](Cc1ccc(O)cc1)NC(=O)OC(C)(C)C` returned an IC50 against Histone deacetylase of 0.32 µM.

At Histone deacetylase, `COc1cc(/C=C/C(=O)NO)ccc1OC[C@H](Cc1c[nH]c2ccccc12)NC(=O)[C@H](CCCCNC(=O)OC(C)(C)C)NC(=O)OC(C)(C)C` registered an IC50 of 1.17 µM.

In the case of `COc1cc(/C=C/C(=O)NO)ccc1OC[C@H](Cc1c[nH]c2ccccc12)NC(=O)[C@H](CCSC)NC(=O)OC(C)(C)C`, the half-inhibitory concentration (IC50) was 1.6 µM in the data set with A549; 4.4 µM in data set [1]; 6.8 µM with MDA-MB-231 [3]; 2.2 µM in the data set with U-937 [5]; 0.18 µM on Histone deacetylase; 5.9 µM in the data set with HCT-116. The IC50 in the data set on PC-3 amounted to 5.8 µM.

Turning to `COc1cc(/C=C/C(=O)NO)ccc1OC[C@H](Cc1c[nH]c2ccccc12)NC(=O)CNC(=O)OC(C)(C)C`, the IC50 in the data set on A549 came out at 11.8 µM; in data set [1], 29.2 µM; with MDA-MB-231 [3], 7.2 µM; in the data set with U-937 [5] it was 3.1 µM; at Histone deacetylase, 0.17 µM; in the data set with HCT-116, 6 µM. Moreover, the IC50 with PC-3 came out at 10.5 µM.

The compound `COc1cc(/C=C/C(=O)NO)ccc1OC[C@H](Cc1c[nH]c2ccccc12)NC(=O)[C@@H](NC(=O)OC(C)(C)C)C(C)C` registered an IC50 at Histone deacetylase of 0.43 µM.

As to `COc1cc(CCC(=O)NO)ccc1OC[C@H](Cc1c[nH]c2ccccc12)NC(=O)OC(C)(C)C`, the IC50 at Histone deacetylase came out at 2.09 µM.

As for `COc1cc(/C=C/C(=O)NO)ccc1OC[C@H](Cc1c[nH]c2ccccc12)NS(=O)(=O)c1ccc(F)cc1`, the IC50 against Histone deacetylase was determined as 1.06 µM.
